Test system: A-431
Assay: Antiproliferative activity against human A431 cells after 48 hrs by MTT assay
Format: functional, cell-based
Conditions: A-431, 48 h
How it was run: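 Cells in complete medium seeded into 96-well plates, preincubated 24 h at 37 °C, 5% CO₂ before cytotoxicity assessment; absorbance read at 570 nm on plate reader.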

O=c1[nH]cc(F)c(=O)[nH]1 [FLUOROURACIL]
IC50: 18 nM

Source: ChEMBL document CHEMBL1154155, “Novel 2,4,5-trisubstituted oxazole derivatives: synthesis and antiproliferative activity” (Eur J Med Chem, 2009)
